High-throughput results as filed in PubChem.
Compounds with a hit are over-represented: about 1.8% of the library has one in this group of screens.
CCR6 antagonist: antagonists of human CCR6 receptor; 340,000 tested, 0.49% active; CHO-K1 CCR6 PathHunter beta-arrestin, luminescence, CCL20-stimulated; AID 493098; inhibition, % at 20 µM; P51684;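 active means compounds whose inhibition of the agonist-driven luminescence signal at 20 µM reaches about 50%, limit read from the data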;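 further: cells stimulated with CCL20 at 14 nM final; plate controls were DMSO with CCL20 for no effect and DMSO without agonist for full effect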
EBI2 antag: antagonists of human EBI2 receptor. EBI2 beta-arrestin recruitment, luminescence, 7a,25-OHC stimulated. inhibition, % at 5 µM. 360,000 tested, 0.81% active; in the data active means inhibition above about 38%;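 further: enzyme fragment complementation signal reports receptor beta-arrestin coupling in cells; 0% = agonist plus DMSO wells and 100% = wells without agonist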
APJ antagonist: blocks the human apelin receptor APJ; P35414; AID 2521; inhibition, % at 20 µM; CHO-K1 APJ beta-arrestin complementation, luminescence; 330,000 tested, 0.32% active;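 active means inhibition above about 40% at 20 µM, limit read from the data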;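 further: cells challenged with 10 nM apelin-13 agonist together with compound; plate controls were apelin-13 plus DMSO wells for no effect and DMSO wells lacking apelin-13 for full effect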
Target sequence (P35414 whole entry, looked up): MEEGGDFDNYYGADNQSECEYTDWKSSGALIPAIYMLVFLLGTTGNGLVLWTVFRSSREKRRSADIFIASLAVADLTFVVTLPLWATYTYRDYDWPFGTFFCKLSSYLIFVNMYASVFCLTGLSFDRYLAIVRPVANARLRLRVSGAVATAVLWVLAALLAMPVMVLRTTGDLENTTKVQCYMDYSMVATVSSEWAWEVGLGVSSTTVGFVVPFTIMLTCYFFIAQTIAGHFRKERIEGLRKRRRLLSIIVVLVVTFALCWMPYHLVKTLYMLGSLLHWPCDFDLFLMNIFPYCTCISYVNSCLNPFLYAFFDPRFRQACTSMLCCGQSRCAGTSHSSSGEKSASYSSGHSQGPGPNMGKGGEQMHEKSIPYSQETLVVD
APJ ag: activates the human apelin receptor APJ; activation, % at 20 µM; P35414; CHO-K1 APJ PathHunter beta-arrestin, luminescence; 0% DMSO wells, 100% apelin; 330,000 tested, 0.11% active;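 active means activation more than six SD over the plate average, tested at 20 µM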;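 further: 0% = DMSO alone and 100% = apelin-13 at 10 nM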
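Assay system: CHO-K1 APJ beta-arrestin complementation cell line / Compound: single test compound dose, 20 µM final, 1% DMSO / Times: overnight seeding, 90 min compound at 25 °C, 1 h detection / Technique: beta-gal luminescence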
B2AR ag: human beta-2 adrenergic receptor agonism by FAP | response, % (concentration not given with the values) | Am2.2-beta2AR cells, FAP receptor internalization, flow cytometry | P07550 | 340,000 tested, 0.43% active;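 active means response above a set limit, near 3 SD of response in nonfluorescent compounds, cut at about 42% in these data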
CXCR6 block: blocks human CXCR6 beta-arrestin recruitment; CHO-K1 PathHunter CXCR6 beta-arrestin, luminescence; inhibition, % at 20 µM; 360,000 tested, 0.36% active; AID 602244; in the data active means inhibition above about 34%, passing the limit was not always enough;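 further: antagonist mode with CXCL16 agonist at 10 nM final; 0% = 10 nM CXCL16 with DMSO and 100% = unstimulated wells without agonist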
Active calls of the source: *; · = no result given.

SMILES | CCR6 antagonist | EBI2 antag | APJ antagonist | APJ ag | B2AR ag | CXCR6 block
C[N+](C)(C)CCC(=O)N1C/C(=C/c2ccccc2)C(=O)/C(=C\c2ccccc2)C1 | 13 | 3 | · | · | -20 | 8
COc1cc(/C=C2/OC(=O)c3cc([N+](=O)[O-])ccc32)cc(OC)c1OC | 12 | 3 | -7 | 10 | 0 | 0
CN(C)S(=O)(=O)c1cccc(NC(=O)CSc2cccc3cccnc23)c1 | 71* | 29 | 11 | -6 | 36 | 51*
Oc1ccc(/C=N/Nc2ccc(Cl)nn2)c(O)c1O | 7 | -3 | -48 | 1 | 92* | -9
CCOC(=O)c1ccc(N=c2sc(C(=O)OC)cc(=O)n2Cc2ccco2)cc1 | 9 | 58* | 10 | 3 | 24 | 6
O=C(Nc1ccc(Cl)cc1)Nc1ccccc1Sc1ncc([N+](=O)[O-])s1 | 50* | 39 | 8 | -2 | 22 | 34
COc1cc(OC)cc(C(=O)Nc2nc(-c3ccccc3)c(-c3ccccc3)o2)c1 | 62* | 3 | 10 | -3 | -190 | 18
COc1cc(C2C(C#N)=C(N)Oc3cc(N)ccc32)cc(OC)c1OC (centres undefined) | -6 | -27 | -3 | 2 | 50* | -2
N/C(=N\OC(=O)C(c1ccccc1)c1ccccc1)c1ccccn1 | -11 | 0 | 22 | -2 | 58* | 1
N#C/C(=C\c1cccc(NC(=O)c2ccccc2Cl)c1)C(=O)NCCc1ccccc1 | -16 | 27 | -35 | 1 | 43* | 3
CCOc1ccc(/C=N/NC(=O)c2ccccc2O)cc1CN1CC2CC(C1)c1cccc(=O)n1C2 (centres undefined) | -2 | 5 | -10 | -2 | 1 | 4
CCOCCCNC(=S)N1CCN(Cc2ccc3c(c2)OCO3)CC1 | 10 | -14 | 15 | -2 | -4 | -6
CCC1=C(c2ccc(OC)cc2)CCC(C(=O)O)C1C (centres undefined) | 0 | -2 | · | · | -15 | -1
O=C(CCCN1C(=O)/C(=C/c2cccs2)SC1=S)Nc1ccc(C(=O)O)cc1 | 19 | -13 | 16 | -4 | -3 | 8
Cc1cnc(NC(=O)c2nn(C)cc2[N+](=O)[O-])s1 | 7 | -3 | 1 | -3 | 1 | 1
COc1ccc(-c2nc(=S)c3ccc4ccccc4c3[nH]2)cc1 | 71* | 3 | · | · | -6 | 45*
Cc1[nH][nH]c(=O)c1C(c1c(C)[nH][nH]c1=O)c1cn(Cc2ccc(Cl)c(Cl)c2)c2ccccc12 | 77* | 31 | · | · | 38 | 54*
CC(=O)Oc1ccc(C(=O)Nc2cc(NC(=O)c3ccc(OC(C)=O)cc3)cc(C(=O)NC(C)(C)C)c2)cc1 | -5 | 0 | -2 | 8 | 14 | -2
CCc1ccc(CNC(=O)CCCC(=O)n2nc(C)c3ccccc32)cc1 | 28 | -3 | -5 | -8 | -12 | 0
CN(C)c1c([N+](=O)[O-])cc(N2C(=O)C=CC2=O)cc1[N+](=O)[O-] | · | 3 | · | · | 6 | 75*
COc1ccccc1C(=O)N/N=C(\C)CC(=O)Nc1ccc2c(c1)OCCO2 | 17 | -14 | 15 | -3 | 2 | 5
O=C1CC(=O)OC(c2ccc([N+](=O)[O-])cc2)O1 | · | 13 | · | · | · | 50*
Cc1cc(C)c(S(=O)(=O)Nc2ccc3c4c(cccc24)CC3)c(C)c1 | 17 | 46* | 13 | -1 | 15 | 11
CCCCCCC[C@@H](C/C=C/CCC(=O)N(C)C/C(=C/Cl)C/C(=C\C(=O)N1CC(OC)=CC1=O)OC)OC | 14 | -10 | 6 | -2 | 93* | 18
Brc1ccc2ncc(Br)cc2c1 | 12 | -5 | 6 | 0 | -5 | -2
C#CCOCCOCCOCCNc1nc(N2CCN(C(=O)[C@H](Cc3ccc(O)cc3)n3cc([C@@H](N)C(C)CC)nn3)CC2)nc(N2CCN(C(=O)[C@H](Cc3cc4ccccc4[nH]3)n3cc([C@@H](N)C(C)CC)nn3)CC2)n1 (some centres undefined) | -7 | 3 | 21 | 3 | 58* | 11
Cc1ccc2cccc(OCC(=O)Nc3ccc4c(c3)OCO4)c2n1 | 1 | -2 | 10 | 0 | -1 | 7
C=CCN1CC(=O)N2C(c3ccccc3)c3[nH]c4ccccc4c3C[C@H]2C1=O (some centres undefined) | 3 | -6 | -9 | -1 | -8 | 1
CCc1nc2ccc(C(=O)NCCCN3CCCC3=O)cn2c1N(C)Cc1ccc(OC)cc1 | · | -1 | · | · | · | 4
